Assay results pooled from the literature.
Protocols differ between the studies behind these lines.
Target: Ephrin type-A receptor 8 (EPHA8, Homo sapiens, UniProt P29322)
Sequence (P29322 1-1005, as in one of the studies): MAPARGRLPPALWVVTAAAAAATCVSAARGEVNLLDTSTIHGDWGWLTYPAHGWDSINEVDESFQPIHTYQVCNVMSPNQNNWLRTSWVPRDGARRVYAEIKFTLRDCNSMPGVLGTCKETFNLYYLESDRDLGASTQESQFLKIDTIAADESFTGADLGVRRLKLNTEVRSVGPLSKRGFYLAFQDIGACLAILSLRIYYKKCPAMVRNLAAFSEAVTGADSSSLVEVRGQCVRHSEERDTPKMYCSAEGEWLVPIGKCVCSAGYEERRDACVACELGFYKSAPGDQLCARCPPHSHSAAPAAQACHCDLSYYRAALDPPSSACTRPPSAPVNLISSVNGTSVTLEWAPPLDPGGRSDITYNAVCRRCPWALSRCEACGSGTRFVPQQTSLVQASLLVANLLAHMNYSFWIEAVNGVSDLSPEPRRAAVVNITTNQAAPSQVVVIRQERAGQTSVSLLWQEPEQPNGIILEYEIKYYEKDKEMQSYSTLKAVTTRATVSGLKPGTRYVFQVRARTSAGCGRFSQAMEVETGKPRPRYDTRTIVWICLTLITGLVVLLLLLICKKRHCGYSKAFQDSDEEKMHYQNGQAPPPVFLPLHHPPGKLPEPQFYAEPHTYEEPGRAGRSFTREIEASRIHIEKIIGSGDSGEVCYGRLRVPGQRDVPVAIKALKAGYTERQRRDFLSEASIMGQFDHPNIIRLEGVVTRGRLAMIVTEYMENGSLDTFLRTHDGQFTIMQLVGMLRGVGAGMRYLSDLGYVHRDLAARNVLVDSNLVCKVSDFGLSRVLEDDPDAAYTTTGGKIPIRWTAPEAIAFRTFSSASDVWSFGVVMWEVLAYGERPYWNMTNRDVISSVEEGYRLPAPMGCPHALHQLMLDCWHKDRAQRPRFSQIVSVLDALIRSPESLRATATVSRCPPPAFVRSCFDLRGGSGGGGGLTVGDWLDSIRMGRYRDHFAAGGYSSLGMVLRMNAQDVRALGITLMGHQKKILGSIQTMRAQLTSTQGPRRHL

Compound	observed	mode	technique	tested at	measurement	result
Cc1nc(Cc2cccc(C(F)(F)F)c2)sc1-c1ccc(C(N)=O)nc1	cell-free assay	–	competition with immobilised ligand	1 µM	remaining binding	100%
CC(C)(C)c1nc2c(s1)c1nc(N)ncc1c1ccc(NS(=O)(=O)c3c(F)cccc3F)c(F)c12	enzyme activity	inhibitor	radiometric	1 µM	remaining activity	95%
O=C1Nc2ccc(Cl)cc2C1=Cc1cc(Cl)c(O)c(Cl)c1	cell-free assay	–	–	0.5 µM	remaining signal	91.5%
Cc1cnc(NC2CCOCC2)nc1-n1cnc(C(=O)NC(CN)c2cc(F)cc(Cl)c2)c1 (stereo not drawn)	enzyme activity	inhibitor	radiometric	1 µM	remaining activity	95%
C[C@@]1(Cc2ccc(C#N)cc2)C(=O)N(c2cc(Cl)cc(Cl)c2)c2ncc(C(=O)NC3(c4nc(C5CCC5)no4)CC3)n21	cell-free assay	–	competition with immobilised ligand	1 µM	remaining binding	100%
COc1cc(-c2cc(-c3ccc(N4CCNCC4)cc3)cnc2C)cc(OC)c1OC	enzyme activity	inhibitor	–	0.1 µM	inhibition	3%
O=C(O)c1cc(-c2ccc(C3CCNCC3)cc2)c2ccc(-c3ccc(C(F)(F)F)cc3)cc2c1	cell-free assay	–	competition with immobilised ligand	1 µM	remaining binding	100%
CNC(=O)c1cc(Oc2ccc(NC(=O)Nc3ccc(Cl)c(C(F)(F)F)c3)cc2)ccn1	enzyme activity	inhibitor	–	0.3 µM	inhibition	23%
CC/C(=N\NC(=O)NCc1cccc(O)c1)c1ccc(O)c(C)c1O	enzyme activity	inhibitor	–	0.1 µM	inhibition	-0.5%
O=C(Nc1cnn(-c2csc(C(=O)NC3COC3)c2)c1)Nc1c(F)cccc1Cl	enzyme activity	inhibitor	–	5 µM	remaining activity	93.8%
N#CCCc1ccc2c(c1)-c1[nH]c3ccc([N+](=O)[O-])cc3c1CC(=O)N2	cell-free assay	–	–	0.5 µM	remaining signal	105%
CC(C)(O)[C@H]1CC[C@H](Nc2ccc3ncc(-c4cccc(C(F)(F)F)c4)n3n2)CC1	enzyme activity	inhibitor	–	1 µM	remaining activity	84.3%
Nc1ncnc2occ(-c3ccc(NC(=O)Nc4cc(C(F)(F)F)ccc4F)cc3)c12	cell-free assay	–	–	20 µM	remaining signal	0%
O=C(NCc1ncc(C(F)(F)F)cc1Cl)c1ccc2c(c1)C1(CCS(=O)(=O)CC1)[C@@H](C1CC1)N2S(=O)(=O)c1ccc(F)cc1	cell-free assay	–	competition with immobilised ligand	1 µM	remaining binding	100%
CCN(CC)CCNC(=O)c1c(C)[nH]c(/C=C2\C(=O)Nc3ccc(F)cc32)c1C	cell-free assay	–	–	0.5 µM	remaining signal	92.1%
COc1cc2ncnc(Nc3ccc(Oc4ccccc4)c(C)c3C)c2cc1OC	enzyme activity	inhibitor	–	1 µM	inhibition	6%
CNC(=O)c1ccc(Nc2ncc(C(F)(F)F)c(NCc3nccnc3N(C)S(C)(=O)=O)n2)cc1	cell-free assay	–	competition with immobilised ligand	0.1 µM	remaining binding	87%
Cc1ccc(Nc2nccc(N(C)c3ccc4c(C)n(C)nc4c3)n2)cc1S(N)(=O)=O	enzyme activity	inhibitor	–	10 µM	inhibition	81%
CCCOc1ccc(OC)c(F)c1C(=O)c1ccc(C(=O)N[C@@H]2CNC[C@H]2NC(=O)c2ccc3[nH]ncc3c2)cc1	enzyme activity	inhibitor	–	10 µM	remaining activity	95%
O=C(NC[C@@H]1[C@H]2CN(C(=O)OCc3cc(C(F)(F)F)cc(C(F)(F)F)c3)C[C@@H]12)c1ccc2[nH]nnc2c1	cell-free assay	–	competition with immobilised ligand	1 µM	remaining binding	100%
Cc1cc(NC(=O)c2cccc3cc(-c4cccc5[nH]nc(N)c45)ccc23)ccc1F	enzyme activity	inhibitor	–	0.1 µM	activity vs control	97%
